Entries after “also recorded” stand apart in the source; their conditions may differ. Marks after values point to notes of the source that are not given here.
What was measured:
[1] = Pharmacokinetics of etoricoxib in plasma, CSF and tissue exudate; type: in vivo, human; conditions: for Cmax / Tmax / Kp: human, 120 mg; for Kp: CSF/plasma
How it was run: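 Six hip-arthroplasty patients given oral 120 mg at 6:30 a.m. on surgery day and 24 h later. Blood and intrathecal-catheter CSF sampled predose and 1.5–48 h, first 1 mL CSF discarded; drain exudate collected hourly windows. LC-MS/MS with phenazone internal standard, LOQ 0.2 ng/mL, validated 0.2–200 ng/mL. AUC0–24 h by linear trapezoidal method; CSF/plasma ratio from AUCs, maximal ratio from individual concentrations.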

[2] = system: prostaglandin E2 (PGE2); assay: Prostaglandin E2 in tissue exudate, plasma and CSF; type: in vivo, human
How it was run: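 Hip-arthroplasty patients dosed orally with 120 mg test compound or placebo on surgery day and next day. Drain exudate collected over 60 min before 4, 8, 12, 24, 26, 32, 48 h, centrifuged, supernatant frozen −30 °C. PGE2 in exudate and plasma by ELISA (LOQ 15 pg/mL). CSF PGE2 by solid-phase extraction LC-MS/MS with prostaglandin D2-d4 (LOQ 25–200 pg/mL). Partial AUCs by trapezoidal rule.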

[3] = cited from earlier work
[4] = Patient ratings of post-operative pain, satisfaction and sleep disturbance; type: in vivo, human; conditions: first 24 h; interaction p = 0.036
How it was run: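 Patients dosed orally with 120 mg test compound or placebo on surgery day and next day, double-blind. Global pain and operated-hip pain at rest and passive movement rated on 11-point scale (0 = no pain, 10 = worst) at 4, 8, 12, 24, 26, 32, 48 h. Satisfaction with analgesia on numeric rating scale; sleep disturbance (0–10) at 24, 48, 72 h.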

[5] = Safety: adverse events and blood loss during surgery; type: in vivo, human
[6] = system: interleukin 6 (IL6); assay: Interleukin 6 in plasma, CSF and tissue exudate; type: in vivo, human
How it was run: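 Osteoarthritis patients (59–77 y) undergoing hip arthroplasty under spinal bupivacaine, given oral test compound 120 mg or placebo at 6:30 a.m. on surgery day and next day. Plasma and CSF sampled predose and 1.5–48 h; drain exudate collected over 60 min before 4–48 h, centrifuged, frozen −30 °C. IL6 by ELISA (LOQ 7.8 pg/mL); partial AUCs by linear trapezoidal rule.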

[7] = Post-operative consumption of intrathecal bupivacaine and piritramide; type: in vivo, human
How it was run: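 After spinal bupivacaine 0.5% via lumbar intrathecal catheter, 0.01% bupivacaine infused intrathecally at 4–6 mL/h plus patient-controlled boluses up to 1 mL every 10 min, 4-h lockout 40 mL. Breakthrough pain: piritramide i.v. up to 5 mg (s.c. up to 15 mg). Total consumption, requests, delivered boluses and request times recorded. Patient lacking catheter excluded.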

[8] = same dose; ref Fletcher et al., [1995]; cited from earlier work
[9] = tissue exudate, 12–24 h, mean, n = 6
[10] = tissue exudate, 24–36 h, mean, n = 6
[11] = tissue exudate, 36–47 h, mean, n = 6

Cc1ccc(-c2ncc(Cl)cc2-c2ccc(S(C)(=O)=O)cc2)cn1 [Etoricoxib, etoricoxib]
Cmax ([1]; CSF, po): 160 ng/mL
Tmax ([1]; CSF, po): 1.5 h
Kp ([1]; oral, CSF/plasma ratio AUC 0–24 h, individual ratios, mean (range)): 0.041
Kp ([1]; oral, Maximal CSF/plasma conc. ratio, individual maximal concentration ratio, mean (SD)): 0.122
Tmax ([1]; oral): < 2 h
Cmax ([1]; plasma, po): 1880 ng/mL
Tmax ([1]; plasma, po): 1.5 h
CSF/plasma ratio AUC 0–48 h ([1]; individual ratios, mean (range), subgroup n = 5): 4.7 (2.8–8.1) ^b %
tmax for CSF/plasma conc. ratio ([1]; median (range)): 1.75 (1.5–32) h
Concentrations of PGE2 in plasma and CSF ([2]; plasma and CSF, both groups, differences not significant): near or below the LOQ
PGE2 production in the surgical wound ([2]; preoperative administration): complete blockade
PGE2 tissue exudate AUC (4–12 h) ([2]; tissue exudate (hip drain), 4–12 h, mean, n = 6): 40 ng·h/mL
PGE2 tissue exudate AUC (12–24 h) [2, 9]: 48 ng·h/mL
PGE2 tissue exudate AUC (24–36 h) [2, 10]: 29 ng·h/mL
PGE2 tissue exudate AUC (36–47 h) [2, 11]: 16 ng·h/mL
PGE2 concentration in wound fluid ([2]; wound fluid, versus fast increase in placebo group, treatment p = 0.014): remained low throughout
Absorption, bioavailability and elimination ([3]; ref Agrawal et al., [2003]): fast absorption, high bioavailability and slow elimination
Post-operative analgesic satisfaction versus placebo [4]: significantly higher
Intra-OP BL (blood loss during surgery) ([5]; 120 mg 2 h before surgery, mean (SD), n = 6): 383 (98) mL
Unwanted drug effects ([5]; either treatment group): not seen
IL6 cerebrospinal fluid (w/o R111) AUC (1.5–12 h) ([6]; CSF, 1.5–12 h, mean, n = 6): 340 pg·h/mL
IL6 cerebrospinal fluid (w/o R111) AUC (12–24 h) ([6]; CSF, 12–24 h, mean, n = 6): 660 pg·h/mL
IL6 cerebrospinal fluid (w/o R111) AUC (24–36 h) ([6]; CSF, 24–36 h, mean, n = 5): 575 pg·h/mL
IL6 cerebrospinal fluid (w/o R111) AUC (36–48 h) ([6]; CSF, 36–48 h, mean, n = 5): 436 pg·h/mL
IL6 plasma AUC (1.5–12 h) ([6]; plasma, 1.5–12 h, mean, n = 6): 435 pg·h/mL
IL6 plasma AUC (12–24 h) ([6]; plasma, 12–24 h, mean, n = 6): 596 pg·h/mL
IL6 plasma AUC (24–36 h) ([6]; plasma, 24–36 h, mean, n = 6): 598 pg·h/mL
IL6 plasma AUC (36–48 h) ([6]; plasma, 36–48 h, mean, n = 6): 409 pg·h/mL
Time until plasma IL6 returned to preoperative levels ([6]; plasma, time after surgery): ≤ 20 h
IL6 tissue exudate AUC (4–12 h) ([6]; tissue exudate, 4–12 h, mean, n = 6): 479 ng·h/mL
IL6 tissue exudate AUC (12–24 h) [6, 9]: 1606 ng·h/mL
IL6 tissue exudate AUC (24–36 h) [6, 10]: 1200 ng·h/mL
IL6 tissue exudate AUC (36–47 h) [6, 11]: 861 ng·h/mL
Demand for piritramide versus placebo ([7]; 2 to 48 h, main effect treatment p = 0.003): significantly higher in the placebo group
On request local anaesthetic administration versus placebo ([7]; only during the first 12 h post-operatively, main effect treatment p = 0.052): higher in the placebo group

Cc1ccc(-c2cc(C(F)(F)F)nn2-c2ccc(S(N)(=O)=O)cc2)cc1 [celecoxib]
Absorption / bioavailability ([3]; oral, ref Brune et al., [2010]): absorbed slowly and to show variable (low) bioavailability; also recorded: slow and incomplete absorption

O=C(c1ccccc1)c1ccc2n1CCC2C(=O)O (stereo not shown) [ketorolac]
Pain relief with preoperative versus post-operative administration [8]: significantly superior with preoperative administration
